# Data reported in article PMC7693203 (Epilepsia, 2020).
# Like-named read-outs stand apart in the source and are kept apart here. Marks after values point to notes of the source that are not given here.
# Key:
# [1] = Other safety parameters for all six trials; assay type: in vivo, human; conditions: result in words
# How it was run: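 Safety was assessed in open-label, fixed-sequence phase 1 trials in healthy volunteers and in randomized, double-blind, placebo-controlled phase 2 trials in epilepsy patients. Assessments covered treatment-emergent adverse events, clinical laboratory evaluations, vital signs, 12-lead ECGs, physical examinations and the C-SSRS questionnaire. The safety population comprised subjects given at least one dose. In CYP3A4 trials, volunteers also needed at least one postdose assessment.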
# [2] = system: CYP3A4/2C19; conditions: result in words
# [3] = target: T1, CYP3A4 (Homo sapiens, UniProt P08684); conditions: result in words
# [4] = target: T2, CYP2C19 (Homo sapiens, UniProt P33261)
# [5] = not given; remark: listed apart in the source
# [6] = not given; remark: listed apart in the source
# [7] = steady-state CBD, healthy volunteers; result in words; cited from earlier work
# [8] = cited from earlier work
# [9] = cited from earlier work; remark: listed apart in the source
# [10] = result in words; cited from earlier work
# [11] = target: T2, CYP2C19; conditions: human liver microsomes; result in words; cited from earlier work
# [12] = system: UGT1A9; conditions: in vitro; result in words; cited from earlier work
# [13] = system: UGT2B7; conditions: in vitro; result in words; cited from earlier work
# [14] = system: CYP3A4/2C19; assay: clinical; conditions: human, in vivo, 750 mg
# [15] = target: T1, CYP3A4; assay: clinical; conditions: in vivo, 750 mg
# [16] = target: T2, CYP2C19; assay: clinical; conditions: in vivo, 750 mg
# [17] = trial 17028, healthy volunteers, N = 16
# [18] = trial 17074, healthy volunteers, N = 16
# [19] = trial 17075, healthy volunteers, N = 32
# [20] = trial 1428, patients with epilepsy, N = 16
# [21] = trial 1428, patients with epilepsy, N = 20
# [22] = trial 1447, patients with epilepsy, N = 28
# [23] = trial 1447, patients with epilepsy, N = 34
# T1 sequence (P08684 whole entry): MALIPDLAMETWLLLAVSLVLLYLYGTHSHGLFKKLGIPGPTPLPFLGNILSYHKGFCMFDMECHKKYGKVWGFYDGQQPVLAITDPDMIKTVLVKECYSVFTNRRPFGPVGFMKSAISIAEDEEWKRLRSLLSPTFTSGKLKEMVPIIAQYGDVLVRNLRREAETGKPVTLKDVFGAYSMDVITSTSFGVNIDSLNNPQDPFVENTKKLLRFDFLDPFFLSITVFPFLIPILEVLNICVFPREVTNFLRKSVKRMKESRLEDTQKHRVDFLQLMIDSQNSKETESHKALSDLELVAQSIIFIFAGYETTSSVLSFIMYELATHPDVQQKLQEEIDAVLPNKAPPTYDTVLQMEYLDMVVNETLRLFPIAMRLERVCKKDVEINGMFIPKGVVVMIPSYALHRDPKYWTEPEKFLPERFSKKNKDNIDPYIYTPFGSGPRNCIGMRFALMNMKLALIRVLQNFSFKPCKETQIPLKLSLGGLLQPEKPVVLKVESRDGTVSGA
# T2 sequence (P33261 whole entry): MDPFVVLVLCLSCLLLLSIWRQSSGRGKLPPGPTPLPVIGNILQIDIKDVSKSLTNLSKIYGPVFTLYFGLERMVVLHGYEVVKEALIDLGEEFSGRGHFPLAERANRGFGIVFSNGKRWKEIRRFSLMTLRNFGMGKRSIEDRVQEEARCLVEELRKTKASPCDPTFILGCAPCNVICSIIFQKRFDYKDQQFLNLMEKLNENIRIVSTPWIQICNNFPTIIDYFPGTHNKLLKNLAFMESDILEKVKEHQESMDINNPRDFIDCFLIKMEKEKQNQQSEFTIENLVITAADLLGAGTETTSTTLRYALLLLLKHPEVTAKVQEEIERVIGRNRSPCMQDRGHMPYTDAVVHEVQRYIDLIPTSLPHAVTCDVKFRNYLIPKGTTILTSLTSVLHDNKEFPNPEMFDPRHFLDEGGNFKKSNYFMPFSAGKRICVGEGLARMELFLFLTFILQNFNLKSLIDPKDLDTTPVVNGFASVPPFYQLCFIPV
compound,measurement,setting,value
"C=C(C)[C@@H]1CCC(C)=C[C@H]1c1c(O)cc(CCCCC)cc1O [CBD, cannabidiol]",instances that met Hy’s law criteria for potential drug‐induced liver injury,[1],no instances
same,suicidal ideation or behavior by C‐SSRS,[1],No suicidal ideation or behavior
same,t ½ with concomitant RIF,[2],unaffected
same,clearance with concomitant ITC,[3],unaffected
same,effect of concomitant steady‐state ITC on exposure,[3],did not affect
same,t ½ with concomitant ITC,[3],unaffected
same,clearance with concomitant FLU,[4]; result in words,not affected
same,t ½ with concomitant FLU,[4]; result in words,not affected
same,increase in AUCtau with concomitant steady‐state FLU,[4]; single dose of CBD,21%
same,increase in C max with concomitant steady‐state FLU,[4]; single dose of CBD,24%
same,elevation in AST levels observed,trial 17028,four
same,elevations in alanine aminotransferase levels observed,trial 17028,three
same,AEs leading to withdrawal,[17],2 (13) n (%)
same,Abdominal pain,[17],2 (13) n (%)
same,Chromaturia,[17],0 (0) n (%)
same,Death,[17],0 (0) n (%)
same,Diarrhea,[17],6 (38) n (%)
same,Fatigue,[17],3 (19) n (%)
same,Flatulence,[17],0 (0) n (%)
same,Headache,[17],4 (25) n (%)
same,Hepatic enzyme increased,[17],4 (25) n (%)
same,Nausea,[17],2 (13) n (%)
same,Patient with at least 1 AE,[17],15 (94) n (%)
same,Serious AEs,[17],0 (0) n (%)
same,Severe AEs,[17],0 (0) n (%)
same,Somnolence,[17],5 (31) n (%)
same,healthy volunteers with elevations in transaminase levels reported as AEs,"trial 17028, of 16",25%
same,healthy volunteers reporting AEs,"trial 17028, of 16, CBD as multiple doses",94%
same,AEs leading to withdrawal,[5]; [18],0 (0) n (%)
same,Abdominal pain,[5]; [18],0 (0) n (%)
same,Death,[5]; [18],0 (0) n (%)
same,Diarrhea,[5]; [18],3 (19) n (%)
same,Fatigue,[5]; [18],0 (0) n (%)
same,Flatulence,[5]; [18],0 (0) n (%)
same,Headache,[5]; [18],2 (13) n (%)
same,Hepatic enzyme increased,[5]; [18],0 (0) n (%)
same,Nausea,[5]; [18],4 (25) n (%)
same,Patient with at least 1 AE,[5]; [18],16 (100) n (%)
same,Serious AEs,[5]; [18],0 (0) n (%)
same,Severe AEs,[5]; [18],0 (0) n (%)
same,Somnolence,[5]; [18],4 (25) n (%)
same,Chromaturia,"[5]; trial 17074, healthy volunteers, N = 16, rifampicin coadministered",13 (81) n (%)
same,healthy volunteers reporting AEs,"[5]; trial 17074, overall, 16 subjects, CBD as two single doses",100%
same,healthy volunteers reporting AEs,"[5]; trial 17074, after CBD alone, during RIF treatment, or after CBD and RIF, of 16",44%
same,elevations in transaminase levels as AEs or laboratory evaluations,"[5]; trial 17074, result in words",no reports
same,AEs leading to withdrawal,[6]; [19],0 (0) n (%)
same,Abdominal pain,[6]; [19],2 (6) n (%)
same,Chromaturia,[6]; [19],0 (0) n (%)
same,Death,[6]; [19],0 (0) n (%)
same,Diarrhea,[6]; [19],3 (9) n (%)
same,Fatigue,[6]; [19],2 (6) n (%)
same,Flatulence,[6]; [19],0 (0) n (%)
same,Headache,[6]; [19],6 (19) n (%)
same,Hepatic enzyme increased,[6]; [19],0 (0) ^c n (%)
same,Nausea,[6]; [19],2 (6) n (%)
same,Patient with at least 1 AE,[6]; [19],20 (63) n (%)
same,Serious AEs,[6]; [19],0 (0) n (%)
same,Severe AEs,[6]; [19],0 (0) n (%)
same,Somnolence,[6]; [19],3 (9) n (%)
same,healthy volunteers reporting AEs,"[6]; trial 17075, overall, 32 subjects, CBD as two single doses",63%
same,healthy volunteers reporting AEs,"[6]; trial 17075 FLU arm, overall, of 16",44%
same,healthy volunteers reporting AEs,"[6]; trial 17075 ITC arm, overall, of 16",81%
same,effect of concomitant STP on exposure,[7],no effect
same,effect of concomitant VPA on exposure,[7],did not affect
same,patients with epilepsy reporting AEs,"[8]; trial 1428, of 20",75%
same,Abdominal pain,[8]; [20],1 (6) n (%)
same,Chromaturia,[8]; [20],0 (0) n (%)
same,Diarrhea,[8]; [20],6 (38) n (%)
same,Fatigue,[8]; [20],1 (6) n (%)
same,Flatulence,[8]; [20],0 (0) n (%)
same,Headache,[8]; [20],1 (6) n (%)
same,Hepatic enzyme increased,[8]; [20],0 (0) ^d n (%)
same,Nausea,[8]; [20],3 (19) n (%)
same,Somnolence,[8]; [20],2 (13) n (%)
same,AEs leading to withdrawal,[8]; [21],1 (5) n (%)
same,Death,[8]; [21],0 (0) n (%)
same,Patient with at least 1 AE,[8]; [21],15 (75) n (%)
same,Serious AEs,[8]; [21],1 (5) n (%)
same,Severe AEs,[8]; [21],1 (5) n (%)
same,patients with epilepsy reporting AEs,"[9]; trial 1447, of 34",68%
same,Abdominal pain,[9]; [22],0 (0) n (%)
same,Chromaturia,[9]; [22],0 (0) n (%)
same,Diarrhea,[9]; [22],16 (57) n (%)
same,Fatigue,[9]; [22],3 (11) n (%)
same,Flatulence,[9]; [22],0 (0) n (%)
same,Headache,[9]; [22],0 (0) n (%)
same,Hepatic enzyme increased,[9]; [22],0 (0) ^e n (%)
same,Nausea,[9]; [22],4 (14) n (%)
same,Somnolence,[9]; [22],1 (4) n (%)
same,AEs leading to withdrawal,[9]; [23],2 (6) n (%)
same,Death,[9]; [23],0 (0) n (%)
same,Patient with at least 1 AE,[9]; [23],23 (68) n (%)
same,Serious AEs,[9]; [23],2 (6) n (%)
same,Severe AEs,[9]; [23],1 (3) n (%)
same,elevations in transaminase levels reported as AEs,[9]; trial 1447,three
same,PPB when VPA and CBD are combined in vitro,[10],not affected
same,inhibition of CYP2C19,[11],potently inhibits
same,inhibition of UGT1A9,[12],potently inhibits
same,inhibition of UGT2B7,[13],potently inhibits
same,half-life,[14],32.5 h
same,half-life,[15],56.8 h
same,half-life,[16],51.2 h
